Laboratory results: ChEMBL document CHEMBL1153612, “Synthesis and antitumor activity of novel dithiocarbamate substituted chromones” (Eur J Med Chem, 2009)
pIC50: −log10 of the molar value. Blank lines part the entries; values can stand above or below the compound they belong to.

Experiments:
SW480 [1] = assay: Cell cycle arrest in human SW480 cells assessed as accumulation at G0/G1 phase at 0.5 uM after 48 hrs by flow cytometry; type: functional
In short: (§1)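 Cells grown to about 70% confluence in 6-well plates, then treated with compound at three concentrations for 48 h. Cell-cycle phase distribution measured by flow cytometry (FACS).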

HEp-2 = assay: Antiproliferative activity against human Hep2 cells after 72 hrs by MTT assay; type: functional, cell-based; details: HEp-2, 72 h
In short: (§2)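 Cells seeded at 8000 per well in 96-well plates, exposed to compound for 72 h. MTT added at 0.5 mg/mL final and incubated 4 h. Formazan dissolved in DMSO, absorbance read at 570 nm. IC50 is the concentration giving 50% reduction in cell growth, reported as the mean of three repeated experiments.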

SW480 [2] = assay: Cell cycle arrest in human SW480 cells assessed as accumulation at G2/M phase at 0.5 uM after 48 hrs by flow cytometry; type: functional; in short: as §1
[3] = Antiproliferative activity against human LM7 cells after 72 hrs by MTT assay; type: functional, cell-based; details: LM7, 72 h; in short: as §2
HeLa = assay: Antiproliferative activity against human HeLa cells after 72 hrs by MTT assay; type: functional, cell-based; in short: as §2
SW480 [4] = assay: Cell cycle arrest in human SW480 cells assessed as accumulation at G0/G1 phase at 0.7 uM after 48 hrs by flow cytometry; type: functional; in short: as §1
MCF7 = assay: Antiproliferative activity against human MCF7 cells after 72 hrs by MTT assay; type: functional, cell-based; details: MCF7, 72 h; in short: as §2
SW480 [5] = assay: Cell cycle arrest in human SW480 cells assessed as accumulation at G2/M phase at 1 uM after 48 hrs by flow cytometry; type: functional; in short: as §1
SW480 [6] = assay: Cell cycle arrest in human SW480 cells assessed as accumulation at S phase at 0.7 uM after 48 hrs by flow cytometry; type: functional; in short: as §1
[7] = Antiproliferative activity against human MDA-MB-435S cells after 72 hrs by MTT assay; type: functional, cell-based; in short: as §2
SW480 [8] = assay: Cell cycle arrest in human SW480 cells assessed as accumulation at S phase at 1 uM after 48 hrs by flow cytometry; type: functional; in short: as §1
SW480 [9] = assay: Cell cycle arrest in human SW480 cells assessed as accumulation at G0/G1 phase at 1 uM after 48 hrs by flow cytometry; type: functional; in short: as §1
SW480 [10] = assay: Cell cycle arrest in human SW480 cells assessed as accumulation at G2/M phase at 0.7 uM after 48 hrs by flow cytometry; type: functional; in short: as §1
SW480 [11] = assay: Antiproliferative activity against human SW480 cells after 72 hrs by MTT assay; type: functional, cell-based; details: SW480, 72 h; in short: as §2
SW480 [12] = assay: Cell cycle arrest in human SW480 cells assessed as accumulation at S phase at 0.5 uM after 48 hrs by flow cytometry; type: functional; in short: as §1
[13] = Cell cycle arrest in human MDA-MB-435S cells assessed as accumulation at S phase at 0.14 uM after 48 hrs by flow cytometry; type: functional, cell-based; in short: as §1
[14] = Cell cycle arrest in human MDA-MB-435S cells assessed as accumulation at G0/G1 phase at 0.14 uM after 48 hrs by flow cytometry; type: functional, cell-based; in short: as §1
[15] = Cell cycle arrest in human MDA-MB-435S cells assessed as accumulation at S phase at 0.12 uM after 48 hrs by flow cytometry; type: functional, cell-based; in short: as §1
[16] = Cell cycle arrest in human MDA-MB-435S cells assessed as accumulation at G0/G1 phase at 0.12 uM after 48 hrs by flow cytometry; type: functional, cell-based; in short: as §1
[17] = Cell cycle arrest in human MDA-MB-435S cells assessed as accumulation at G2/M phase at 0.13 uM after 48 hrs by flow cytometry; type: functional, cell-based; in short: as §1
[18] = Cell cycle arrest in human MDA-MB-435S cells assessed as accumulation at G2/M phase at 0.12 uM after 48 hrs by flow cytometry; type: functional, cell-based; in short: as §1
[19] = Cell cycle arrest in human MDA-MB-435S cells assessed as accumulation at G0/G1 phase at 0.13 uM after 48 hrs by flow cytometry; type: functional, cell-based; in short: as §1
[20] = Cell cycle arrest in human MDA-MB-435S cells assessed as accumulation at S phase at 0.13 uM after 48 hrs by flow cytometry; type: functional, cell-based; in short: as §1
[21] = Cell cycle arrest in human MDA-MB-435S cells assessed as accumulation at G2/M phase at 0.14 uM after 48 hrs by flow cytometry; type: functional, cell-based; in short: as §1

- pIC50 (HeLa): 5.01
- pIC50 (MCF7): 6.00
- pIC50 (SW480 [11]): 6.16
Structure (SMILES): O=c1c(Cl)c(CSC(=S)N2CCCCC2)oc2ccccc12
- Activity (SW480 [1]): 39.39%
- pIC50 (HEp-2): 6.03
- Activity (SW480 [2]): 27.77%
- pIC50 [3]: 5.48
- Activity (SW480 [4]): 36.84%
- Activity (SW480 [5]): 39.27%
- Activity (SW480 [6]): 35.2%
- pIC50 [7]: 6.11
- Activity (SW480 [8]): 34.22%
- Activity (SW480 [9]): 26.51%
- Activity (SW480 [10]): 27.96%
- Activity (SW480 [12]): 37.84%

- pIC50 (HeLa): 6.36
- pIC50 (MCF7): 6.42
- pIC50 (SW480 [11]): 6.10
Structure (SMILES): O=c1c(CSC(=S)N2CCCCC2)coc2ccc(Cl)cc12
- Activity [13]: 33.6%
- Activity [14]: 41.6%
- Activity [15]: 25.3%
- pIC50 (HEp-2): 6.55
- pIC50 [3]: 6.07
- Activity [16]: 60.8%
- Activity [17]: 20.6%
- Activity [18]: 13.9%
- pIC50 [7]: 6.62
- Activity [19]: 58.7%
- Activity [20]: 20.7%
- Activity [21]: 24.9%
